Reference: ChEMBL document CHEMBL1828624, “Synthesis and antioxidant activity of oxazolyl/thiazolylsulfonylmethyl pyrazoles and isoxazoles” (Eur J Med Chem, 2011)
≈ marks a conversion by molar mass, not a printed value. Calls of active or inactive are those of the source. No cut-off for these calls is given here.

Tested on: not listed separately
Test: Antioxidant activity assessed as nitric oxide scavenging activity at 75 ug/ml after 150 mins by Griess method relative to control
Format: functional
Procedure, shortened: (§1)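 NO was generated from sodium nitroprusside (10 mM) in phosphate buffer saline (0.2 M, pH 7.4). Compounds were added at […] and incubated 150 min at 25 °C. Percent scavenging was calculated from control (all reagents minus compound) and sample absorbances. Run in triplicate.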

Structure (SMILES) | Activity
O=S(=O)(CC1=NCCS1)C1C(c2ccccc2)=NN(c2ccccc2)C1c1ccccc1 (stereo not given) | inactive
O=S(=O)(CC1=NCCO1)c1c(-c2ccc(Cl)cc2)nn(-c2ccccc2)c1-c1ccc(Cl)cc1 | inactive
O=S(=O)(CC1=NCCO1)c1n[nH]cc1-c1ccccc1 | 54.7%
O=S(=O)(CC1=NCCS1)C1C(c2ccccc2)=NOC1c1ccccc1 (stereo not given) | inactive
O=S(=O)(CC1=NCCO1)C1C(c2ccc(Cl)cc2)=NOC1c1ccc(Cl)cc1 (stereo not given) | inactive

Tested on: Radical scavenging activity
Test: Antioxidant activity assessed as DPPH free radical scavenging activity at 100 ug/ml after 30 mins by spectrophotometric analysis relative to control
Format: functional
Procedure, shortened: (§2)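 Compounds in methanol at […] were mixed with 0.004% (w/v) methanolic DPPH. After 30 min at room temperature, absorbance was read at 517 nm against a blank. Percent inhibition was calculated from control (all reagents minus compound) and sample absorbances. Run in triplicate.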

Structure (SMILES) | inhibition
O=S(=O)(CC1=NCCS1)C1C(c2ccccc2)=NN(c2ccccc2)C1c1ccccc1 (stereo not given) | inactive
O=S(=O)(CC1=NCCO1)c1c(-c2ccc(Cl)cc2)nn(-c2ccccc2)c1-c1ccc(Cl)cc1 | inactive
O=S(=O)(CC1=NCCO1)c1n[nH]cc1-c1ccccc1 | 60.8%
O=S(=O)(CC1=NCCS1)C1C(c2ccccc2)=NOC1c1ccccc1 (stereo not given) | inactive
O=S(=O)(CC1=NCCO1)C1C(c2ccc(Cl)cc2)=NOC1c1ccc(Cl)cc1 (stereo not given) | inactive

Tested on: not listed separately
Test: Antioxidant activity assessed as nitric oxide scavenging activity at 50 ug/ml after 150 mins by Griess method relative to control
Format: functional
Procedure, shortened: as §1

Structure (SMILES) | Activity
O=S(=O)(CC1=NCCS1)C1C(c2ccccc2)=NN(c2ccccc2)C1c1ccccc1 (stereo not given) | inactive
O=S(=O)(CC1=NCCO1)c1c(-c2ccc(Cl)cc2)nn(-c2ccccc2)c1-c1ccc(Cl)cc1 | inactive
O=S(=O)(CC1=NCCO1)c1n[nH]cc1-c1ccccc1 | 50.6%
O=S(=O)(CC1=NCCS1)C1C(c2ccccc2)=NOC1c1ccccc1 (stereo not given) | inactive
O=S(=O)(CC1=NCCO1)C1C(c2ccc(Cl)cc2)=NOC1c1ccc(Cl)cc1 (stereo not given) | inactive

Tested on: Radical scavenging activity
Test: Antioxidant activity assessed as DPPH free radical scavenging activity after 30 mins by spectrophotometric analysis
Format: functional
Procedure, shortened: as §2

IC50 | Structure (SMILES)
Not Active | O=S(=O)(CC1=NCCS1)C1C(c2ccccc2)=NN(c2ccccc2)C1c1ccccc1 (stereo not given)
Not Active | O=S(=O)(CC1=NCCO1)c1c(-c2ccc(Cl)cc2)nn(-c2ccccc2)c1-c1ccc(Cl)cc1
82.26 µg/mL (≈ 282 µM) | O=S(=O)(CC1=NCCO1)c1n[nH]cc1-c1ccccc1
Not Active | O=S(=O)(CC1=NCCS1)C1C(c2ccccc2)=NOC1c1ccccc1 (stereo not given)
Not Active | O=S(=O)(CC1=NCCO1)C1C(c2ccc(Cl)cc2)=NOC1c1ccc(Cl)cc1 (stereo not given)

Tested on: Radical scavenging activity
Test: Antioxidant activity assessed as DPPH free radical scavenging activity at 75 ug/ml after 30 mins by spectrophotometric analysis relative to control
Format: functional
Procedure, shortened: as §2

Structure (SMILES) | inhibition
O=S(=O)(CC1=NCCS1)C1C(c2ccccc2)=NN(c2ccccc2)C1c1ccccc1 (stereo not given) | inactive
O=S(=O)(CC1=NCCO1)c1c(-c2ccc(Cl)cc2)nn(-c2ccccc2)c1-c1ccc(Cl)cc1 | inactive
O=S(=O)(CC1=NCCO1)c1n[nH]cc1-c1ccccc1 | 54.3%
O=S(=O)(CC1=NCCS1)C1C(c2ccccc2)=NOC1c1ccccc1 (stereo not given) | inactive
O=S(=O)(CC1=NCCO1)C1C(c2ccc(Cl)cc2)=NOC1c1ccc(Cl)cc1 (stereo not given) | inactive

Tested on: not listed separately
Test: Antioxidant activity assessed as hydrogen peroxide scavenging activity at 100 ug/ml relative to control
Format: functional

Structure (SMILES) | Activity
O=S(=O)(CC1=NCCS1)C1C(c2ccccc2)=NN(c2ccccc2)C1c1ccccc1 (stereo not given) | inactive
O=S(=O)(CC1=NCCO1)c1c(-c2ccc(Cl)cc2)nn(-c2ccccc2)c1-c1ccc(Cl)cc1 | inactive
O=S(=O)(CC1=NCCO1)c1n[nH]cc1-c1ccccc1 | 58.5%
O=S(=O)(CC1=NCCS1)C1C(c2ccccc2)=NOC1c1ccccc1 (stereo not given) | inactive
O=S(=O)(CC1=NCCO1)C1C(c2ccc(Cl)cc2)=NOC1c1ccc(Cl)cc1 (stereo not given) | inactive

Tested on: not listed separately
Test: Antioxidant activity assessed as hydrogen peroxide scavenging activity at 75 ug/ml relative to control
Format: functional

Structure (SMILES) | Activity
O=S(=O)(CC1=NCCS1)C1C(c2ccccc2)=NN(c2ccccc2)C1c1ccccc1 (stereo not given) | inactive
O=S(=O)(CC1=NCCO1)c1c(-c2ccc(Cl)cc2)nn(-c2ccccc2)c1-c1ccc(Cl)cc1 | inactive
O=S(=O)(CC1=NCCO1)c1n[nH]cc1-c1ccccc1 | 55.6%
O=S(=O)(CC1=NCCS1)C1C(c2ccccc2)=NOC1c1ccccc1 (stereo not given) | inactive
O=S(=O)(CC1=NCCO1)C1C(c2ccc(Cl)cc2)=NOC1c1ccc(Cl)cc1 (stereo not given) | inactive

Tested on: not listed separately
Test: Antioxidant activity assessed as nitric oxide scavenging activity at 100 ug/ml after 150 mins by Griess method relative to control
Format: functional
Procedure, shortened: as §1

Structure (SMILES) | Activity
O=S(=O)(CC1=NCCS1)C1C(c2ccccc2)=NN(c2ccccc2)C1c1ccccc1 (stereo not given) | inactive
O=S(=O)(CC1=NCCO1)c1c(-c2ccc(Cl)cc2)nn(-c2ccccc2)c1-c1ccc(Cl)cc1 | inactive
O=S(=O)(CC1=NCCO1)c1n[nH]cc1-c1ccccc1 | 57.5%
O=S(=O)(CC1=NCCS1)C1C(c2ccccc2)=NOC1c1ccccc1 (stereo not given) | inactive
O=S(=O)(CC1=NCCO1)C1C(c2ccc(Cl)cc2)=NOC1c1ccc(Cl)cc1 (stereo not given) | inactive

Tested on: Radical scavenging activity
Test: Antioxidant activity assessed as DPPH free radical scavenging activity at 50 ug/ml after 30 mins by spectrophotometric analysis relative to control
Format: functional
Procedure, shortened: as §2

Structure (SMILES) | inhibition
O=S(=O)(CC1=NCCS1)C1C(c2ccccc2)=NN(c2ccccc2)C1c1ccccc1 (stereo not given) | inactive
O=S(=O)(CC1=NCCO1)c1c(-c2ccc(Cl)cc2)nn(-c2ccccc2)c1-c1ccc(Cl)cc1 | inactive
O=S(=O)(CC1=NCCO1)c1n[nH]cc1-c1ccccc1 | 50.1%
O=S(=O)(CC1=NCCS1)C1C(c2ccccc2)=NOC1c1ccccc1 (stereo not given) | inactive
O=S(=O)(CC1=NCCO1)C1C(c2ccc(Cl)cc2)=NOC1c1ccc(Cl)cc1 (stereo not given) | inactive

Tested on: not listed separately
Test: Antioxidant activity assessed as hydrogen peroxide scavenging activity at 50 ug/ml relative to control
Format: functional

Structure (SMILES) | Activity
O=S(=O)(CC1=NCCS1)C1C(c2ccccc2)=NN(c2ccccc2)C1c1ccccc1 (stereo not given) | inactive
O=S(=O)(CC1=NCCO1)c1c(-c2ccc(Cl)cc2)nn(-c2ccccc2)c1-c1ccc(Cl)cc1 | inactive
O=S(=O)(CC1=NCCO1)c1n[nH]cc1-c1ccccc1 | 53.3%
O=S(=O)(CC1=NCCS1)C1C(c2ccccc2)=NOC1c1ccccc1 (stereo not given) | inactive
O=S(=O)(CC1=NCCO1)C1C(c2ccc(Cl)cc2)=NOC1c1ccc(Cl)cc1 (stereo not given) | inactive
